Source: ChEMBL document CHEMBL5620421, “2,6-Disubstituted 7-(naphthalen-2-ylmethyl)-7H-purines as a new class of potent antitubercular agents inhibiting DprE1” (Eur J Med Chem, 2023)
The source made the active and inactive calls. No cut-off for these calls is given here.

What was measured:
[1] = tested on: Staphylococcus epidermidis; test: Antibacterial activity against Staphylococcus epidermidis C1936 assessed as inhibition of bacterial growth at 125 uM incubated for 24 to 48 hrs by microdilution broth method; format: functional, organism-based; settings: time 24-48 hrs
[2] = tested on: Klebsiella pneumoniae; test: Antibacterial activity against ESBL negative Klebsiella pneumoniae C1950 assessed as inhibition of bacterial growth at 125 uM incubated for 24 to 48 hrs by microdilution broth method; format: functional, organism-based; settings: time 24-48 hrs
[3] = tested on: Mycobacterium tuberculosis; test: Antitubercular activity against Mycobacterium tuberculosis CNCTC My 331/88 (H37Rv) infected in MONO-MAC-6 cells assessed as inhibition of bacterial growth measured after 48 hrs of incubation by MTT based ELISA; format: functional, organism-based; settings: MONO-MAC-6, 48 h
How it was run: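 MonoMac6 cells in RPMI-1640 with 10% FBS, 2 mM glutamine and gentamicin, seeded at 6.5 × 10³ cells/well the day before. Treated 48 h at 2.56 × 10⁻³–250 μM in incomplete medium with 1% DMSO. Read by MTT (3.5 h), formazan in DMSO, absorbance at 540/620 nm. IC50 from dose-response curves.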

[4] = tested on: Mycobacterium tuberculosis; test: Antitubercular activity against Mycobacterium tuberculosis CNCTC My 331/88 (H37Rv) infected in MONO-MAC-6 cells assessed as reduction in colony forming unit growth at 25 uM measured after 48 hrs of incubation by MTT based ELISA relative to control; format: functional; set-up: scale not given: the % may be the effect or the level left

Question: What does the source list for `CCOc1nc(N2CCOCC2)nc2ncn(Cc3ccc4ccccc4c3)c12`?
Answer: Activity [1]: inactive; Activity [2]: inactive

Question: With `Nc1nc(N2CCOCC2)nc2ncn(Cc3ccc4ccccc4c3)c12` as the molecule, how does the Activity [1] read?
Answer: inactive

Question: What about the Activity [2] of the same molecule?
Answer: inactive

Question: `CCNc1nc(N2CCOCC2)nc2ncn(Cc3ccc4ccccc4c3)c12` was tested. Which Activity [1] did it give?
Answer: inactive

Question: What about the Activity [2] of the same molecule?
Answer: inactive

Question: And the IC50 [3]?
Answer: 57 µM

Question: What about the Activity [4] of the same molecule?
Answer: >=80%
